Experiments:
Assay type in all cases: protein assay
Bcl-xL/BAX = Bcl-xL/BAX (Homo sapiens, UniProt Q07812+Q07817); test: Inhibition of GST-tagged Bcl-xl/FITC-conjugated Bax interaction by fluorescence polarisation assay
Bcl-xL/BAK = Bcl-xL/BAK (Homo sapiens, UniProt Q07817); test: Inhibition of GST-tagged […]/FITC-conjugated Bak interaction by fluorescence polarisation assay
[1] = molecular target: Bcl-xL/BH3-interacting domain death agonist (Homo sapiens, UniProt Q07817); test: Inhibition of GST-tagged Bcl-xl/FITC-conjugated Bid interaction by fluorescence polarisation assay
[2] = molecular target: Bcl-xL/Bcl-2-like protein 11 (Homo sapiens, UniProt Q07817); test: Inhibition of GST-tagged Bcl-xl/FITC-conjugated Bim interaction by fluorescence polarisation assay
[3] = molecular target: Bcl-xL/Bcl-2-binding component 3 (Homo sapiens, UniProt Q07817+Q9BXH1); test: Inhibition of GST-tagged Bcl-xl/FITC-conjugated PUMA interaction by fluorescence polarisation assay
[4] = molecular target: Apoptosis regulator BAX/Bcl-2 (Homo sapiens, UniProt P10415+Q07812); test: Inhibition of GST-tagged Bcl-2/FITC-conjugated Bax interaction by fluorescence polarisation assay
Summary of the method: (§1)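 Recombinant GST-fused anti-apoptotic protein (Bcl-xl, Bcl-2, Bfl-1 or Mcl-1, each lacking its C-terminal tail) at 100 nM, incubated in the dark with 15 nM N-terminally FITC-labelled BH3 peptide (Bak, Bax, Bid or Bim) and a range of compound concentrations. Fluorescence polarisation was read, and IC50 was derived from the concentration-response curve.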

[5] = molecular target: Apoptosis regulator BAX/Bcl-2-related protein A1 (Homo sapiens, UniProt Q07812+Q16548); test: Inhibition of GST-tagged Bfl-1/FITC-conjugated Bax interaction by fluorescence polarisation assay; summary of the method: as §1
[6] = molecular target: Apoptosis regulator BAX/Induced myeloid leukemia cell differentiation protein Mcl-1 (Homo sapiens, UniProt Q07812+Q07820); test: Inhibition of GST-tagged Mcl-1/FITC-conjugated Bax interaction by fluorescence polarisation assay; summary of the method: as §1
Sequence of Apoptosis regulator BAX/Induced myeloid leukemia cell differentiation protein Mcl-1 (Q07820 whole entry): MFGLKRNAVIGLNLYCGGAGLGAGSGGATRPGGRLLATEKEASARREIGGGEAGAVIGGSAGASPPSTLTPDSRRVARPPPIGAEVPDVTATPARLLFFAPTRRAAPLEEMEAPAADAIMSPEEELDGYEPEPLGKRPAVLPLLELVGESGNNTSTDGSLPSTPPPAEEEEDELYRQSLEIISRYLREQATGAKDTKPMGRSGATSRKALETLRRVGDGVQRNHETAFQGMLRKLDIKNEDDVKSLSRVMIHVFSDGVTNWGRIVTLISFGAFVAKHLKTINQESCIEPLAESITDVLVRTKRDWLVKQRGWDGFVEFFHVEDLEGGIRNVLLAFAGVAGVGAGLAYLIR
Sequence of Apoptosis regulator BAX/Induced myeloid leukemia cell differentiation protein Mcl-1 (Q07812 whole entry): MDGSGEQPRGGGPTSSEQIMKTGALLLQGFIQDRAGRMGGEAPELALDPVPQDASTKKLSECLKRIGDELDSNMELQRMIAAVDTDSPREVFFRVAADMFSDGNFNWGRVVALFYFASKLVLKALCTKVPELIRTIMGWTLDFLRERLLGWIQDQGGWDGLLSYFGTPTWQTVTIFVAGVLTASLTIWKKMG

Sequence of Bcl-xL/BAX (Q07817 whole entry): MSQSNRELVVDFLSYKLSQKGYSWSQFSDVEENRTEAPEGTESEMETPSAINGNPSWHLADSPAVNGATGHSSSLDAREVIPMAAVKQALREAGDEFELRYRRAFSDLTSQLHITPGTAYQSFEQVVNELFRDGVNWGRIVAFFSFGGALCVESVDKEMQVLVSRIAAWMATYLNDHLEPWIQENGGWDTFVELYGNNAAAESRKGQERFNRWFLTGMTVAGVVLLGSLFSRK
Sequence of Bcl-xL/BAX (Q07812 whole entry): as the sequence (Q07812 whole entry) above
Sequence of Bcl-xL/BH3-interacting domain death agonist (Q07817 whole entry, the tested form may be a part): as the sequence (Q07817 whole entry) above
Sequence of Bcl-xL/BH3-interacting domain death agonist (P55957 whole entry, further chain, the tested form may be a part): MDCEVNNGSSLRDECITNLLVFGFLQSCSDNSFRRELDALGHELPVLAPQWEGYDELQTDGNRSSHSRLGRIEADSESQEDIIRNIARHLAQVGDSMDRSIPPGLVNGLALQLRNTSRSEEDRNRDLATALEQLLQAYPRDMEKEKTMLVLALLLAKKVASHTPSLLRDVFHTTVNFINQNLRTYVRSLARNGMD
Sequence of Bcl-xL/Bcl-2-binding component 3 (Q07817 whole entry): as the sequence (Q07817 whole entry) above
Sequence of Bcl-xL/Bcl-2-binding component 3 (Q9BXH1 whole entry): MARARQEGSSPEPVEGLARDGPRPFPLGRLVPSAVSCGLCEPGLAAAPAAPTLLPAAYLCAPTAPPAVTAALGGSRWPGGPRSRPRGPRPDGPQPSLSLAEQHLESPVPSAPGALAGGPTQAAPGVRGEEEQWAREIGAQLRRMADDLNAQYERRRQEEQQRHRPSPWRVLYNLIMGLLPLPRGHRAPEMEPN
Sequence of Bcl-xL/BAK (Q07817 whole entry, the tested form may be a part): as the sequence (Q07817 whole entry) above
Sequence of Bcl-xL/BAK (Q16611 whole entry, further chain, the tested form may be a part): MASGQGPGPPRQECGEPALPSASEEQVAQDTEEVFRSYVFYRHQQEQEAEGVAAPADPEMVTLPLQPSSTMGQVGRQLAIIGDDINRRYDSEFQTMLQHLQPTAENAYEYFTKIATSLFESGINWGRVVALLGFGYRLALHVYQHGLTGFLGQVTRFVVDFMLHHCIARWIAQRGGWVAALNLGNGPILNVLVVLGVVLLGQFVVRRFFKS
Sequence of Bcl-xL/Bcl-2-like protein 11 (Q07817 whole entry): as the sequence (Q07817 whole entry) above
Sequence of Bcl-xL/Bcl-2-like protein 11 (O43521 whole entry, further chain): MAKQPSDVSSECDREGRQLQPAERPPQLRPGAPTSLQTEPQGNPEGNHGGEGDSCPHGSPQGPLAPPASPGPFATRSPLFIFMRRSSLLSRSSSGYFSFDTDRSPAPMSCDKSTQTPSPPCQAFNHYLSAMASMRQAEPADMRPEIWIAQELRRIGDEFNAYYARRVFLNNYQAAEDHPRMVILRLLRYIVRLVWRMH
Sequence of Apoptosis regulator BAX/Bcl-2 (P10415 whole entry, the tested form may be a part): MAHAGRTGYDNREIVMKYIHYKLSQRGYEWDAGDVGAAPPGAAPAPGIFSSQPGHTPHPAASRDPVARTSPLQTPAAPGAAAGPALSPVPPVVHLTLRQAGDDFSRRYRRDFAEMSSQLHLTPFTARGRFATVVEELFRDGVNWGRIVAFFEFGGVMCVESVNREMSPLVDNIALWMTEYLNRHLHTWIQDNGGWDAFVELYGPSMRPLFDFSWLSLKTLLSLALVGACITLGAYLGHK
Sequence of Apoptosis regulator BAX/Bcl-2 (Q07812 whole entry, the tested form may be a part): as the sequence (Q07812 whole entry) above
Sequence of Apoptosis regulator BAX/Bcl-2-related protein A1 (Q07812 whole entry): as above
Sequence of Apoptosis regulator BAX/Bcl-2-related protein A1 (Q16548 whole entry): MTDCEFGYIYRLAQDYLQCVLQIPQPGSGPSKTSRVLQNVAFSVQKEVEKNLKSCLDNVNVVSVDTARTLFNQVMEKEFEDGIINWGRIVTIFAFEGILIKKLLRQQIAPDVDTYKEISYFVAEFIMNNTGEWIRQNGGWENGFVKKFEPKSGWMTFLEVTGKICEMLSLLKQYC

Structure (SMILES)	IC50 (Bcl-xL/BAX)	IC50 (Bcl-xL/BAK)	IC50 [1]	IC50 [2]	IC50 [3]	IC50 [4]	IC50 [5]	IC50 [6]
CCOc1nc2ccccc2cc1-c1cc(C(C)C)c2cc(-c3cc(C(C)C)c4ccc(OC)nc4c3)c(OC)nc2c1	243 µM	74 µM	21 µM	47 µM	54 µM	–	–	–
COc1ccc2c(CC(C)C)cc(-c3cc4c(C(C)C)cccc4nc3OC)cc2n1	> 1000 µM	> 1000 µM	> 1000 µM	29 µM	> 1000 µM	–	–	–
CCC(C)c1cc(-c2cc3c(CC(C)C)cc(-c4cc5c(C(C)C)cccc5nc4OC)cc3nc2OC)cc2nc(OC)ccc12 (racemic)	26 µM	25 µM	27 µM	92.5 µM	42 µM	43 µM	68 µM	45.5 µM

Reference: ChEMBL document CHEMBL1250523, “Synthesis and biological activities of new di- and trimeric quinoline derivatives” (Bioorg Med Chem, 2010)
